Source: article PMC2077835 (Drug metabolism and disposition: the biological fate of …, 2006)

Legend:
Format in all cases: in vitro ADME
Details in all cases: 3.0 μM DB289, 50 pmol/ml P450, 15 min
recombinant human CYP2B6 = recombinant human CYP2B6 (Homo sapiens, UniProt P20813); test: DB289 consumption by recombinant CYP2B6
Procedure, shortened: (§1)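 Baculovirus-insect-cell Supersomes coexpressing human P450 with NADPH-P450 reductase; the CYP2E1 enzyme also had cytochrome b5. 3.0 μM substrate, 50 pmol/ml P450 (100 pmol/ml for CYP2C8 and CYP2C9), in 100 mM phosphate pH 7.4 with 3.3 mM MgCl2 and 1 mM NADPH, 37°C, 15 min. Quenched in ice-cold acidified acetonitrile with deuterated internal standard, then LC/MS/MS. Percent consumed relative to 0 min; control Supersomes; duplicates.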

[1] = biological target: recombinant human CYP4F12 (Homo sapiens, UniProt Q9HCS2); test: DB289 consumption by recombinant CYP4F12
Procedure, shortened: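 A second recombinant panel (Supersomes; the CYP2J2, CYP3A7 and CYP4F forms coexpressed with reductase and cytochrome b5). Each enzyme was incubated alone with 3.0 μM substrate and NADPH in pH 7.4 phosphate/MgCl2 at 37°C for 15 min. Acetonitrile quench with internal standard, centrifugation, LC/MS/MS. Percent consumed normalised to 0 min. Control Supersomes; means of duplicates.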

recombinant human CYP1A2 = recombinant human CYP1A2 (Homo sapiens, UniProt P05177); test: DB289 consumption by recombinant CYP1A2
Procedure, shortened: as §1

Chain of recombinant human CYP4F12 (Q9HCS2 whole entry): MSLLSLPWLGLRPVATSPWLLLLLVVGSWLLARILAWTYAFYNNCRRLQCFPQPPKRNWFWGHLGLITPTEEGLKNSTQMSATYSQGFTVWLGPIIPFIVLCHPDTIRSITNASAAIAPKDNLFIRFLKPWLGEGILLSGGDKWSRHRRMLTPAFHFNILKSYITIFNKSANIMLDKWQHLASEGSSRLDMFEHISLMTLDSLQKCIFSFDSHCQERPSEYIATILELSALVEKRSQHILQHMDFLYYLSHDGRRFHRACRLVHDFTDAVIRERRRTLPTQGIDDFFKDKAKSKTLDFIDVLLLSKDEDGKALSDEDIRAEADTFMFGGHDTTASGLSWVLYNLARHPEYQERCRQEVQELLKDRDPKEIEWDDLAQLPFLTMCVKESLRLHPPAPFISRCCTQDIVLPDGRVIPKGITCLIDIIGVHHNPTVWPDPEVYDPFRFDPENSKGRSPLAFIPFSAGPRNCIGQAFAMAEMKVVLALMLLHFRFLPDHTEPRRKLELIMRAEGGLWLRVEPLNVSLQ
Chain of recombinant human CYP2B6 (P20813 whole entry): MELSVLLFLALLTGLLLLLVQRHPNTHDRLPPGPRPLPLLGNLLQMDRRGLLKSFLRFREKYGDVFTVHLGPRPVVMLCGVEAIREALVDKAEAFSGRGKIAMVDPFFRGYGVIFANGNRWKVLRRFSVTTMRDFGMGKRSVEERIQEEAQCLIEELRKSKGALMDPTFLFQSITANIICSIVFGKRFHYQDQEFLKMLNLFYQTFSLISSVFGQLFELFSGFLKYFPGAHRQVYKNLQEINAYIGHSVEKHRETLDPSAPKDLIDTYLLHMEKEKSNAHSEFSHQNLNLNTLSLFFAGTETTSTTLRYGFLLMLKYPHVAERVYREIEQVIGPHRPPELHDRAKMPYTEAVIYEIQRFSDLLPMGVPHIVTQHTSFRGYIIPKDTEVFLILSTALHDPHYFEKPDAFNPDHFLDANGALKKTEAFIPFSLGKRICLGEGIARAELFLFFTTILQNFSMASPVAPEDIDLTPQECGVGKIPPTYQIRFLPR
Chain of recombinant human CYP1A2 (P05177 2-516 limits assumed): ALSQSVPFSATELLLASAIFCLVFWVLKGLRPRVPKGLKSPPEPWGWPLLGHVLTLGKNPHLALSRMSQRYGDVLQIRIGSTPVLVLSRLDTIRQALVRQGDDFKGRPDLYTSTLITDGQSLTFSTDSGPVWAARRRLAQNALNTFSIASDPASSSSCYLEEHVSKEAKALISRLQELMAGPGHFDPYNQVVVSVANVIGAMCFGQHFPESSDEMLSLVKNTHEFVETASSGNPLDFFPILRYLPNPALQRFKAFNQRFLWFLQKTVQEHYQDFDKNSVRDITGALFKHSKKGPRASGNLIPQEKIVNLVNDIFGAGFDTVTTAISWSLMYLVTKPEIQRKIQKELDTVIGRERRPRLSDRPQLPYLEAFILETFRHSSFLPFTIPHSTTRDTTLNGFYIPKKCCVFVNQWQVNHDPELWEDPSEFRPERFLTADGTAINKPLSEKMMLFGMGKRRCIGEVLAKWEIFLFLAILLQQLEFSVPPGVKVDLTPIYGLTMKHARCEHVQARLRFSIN

percentage of substrate consumed (recombinant human CYP2B6): less than 5%
percentage of substrate consumed [1]: 10%
percentage of substrate consumed (recombinant human CYP1A2): 61%
Compound: CON=C(N)c1ccc(-c2ccc(-c3ccc(C(N)=NOC)cc3)o2)cc1 [DB289, 2,5-bis(4-amidinophenyl)furan-bis-O-methylamidoxime]
